Screening results deposited in PubChem BioAssay by several laboratories.
VIM-2 inh: VIM-2 metallo-beta-lactamase inhibitors, primary screen, biochemical, epi-absorbance readout, Pseudomonas aeruginosa enzyme. actives 0.89% (n = 290,000). inhibition, % at 5.6 µM. purified VIM-2, nitrocefin hydrolysis, epi-absorbance fluorescence;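 active means inhibition above the mean of all tested compounds plus 3 SD, cutoff set per screening run, cut at about 7.5% in these data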;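 further: red hydrolysis product quenches plate fluorescence so inhibitors raise well fluorescence; 0% = enzyme with DMSO and 100% = DMSO without enzyme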
IMP-1 inh-1: IMP-1 metallo-beta-lactamase inhibitors, primary screen, biochemical, epi-absorbance readout, Pseudomonas aeruginosa enzyme. purified IMP-1, nitrocefin hydrolysis, epi-absorbance fluorescence. inhibition, % at 5.6 µM. actives 0.45% (n = 290,000);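 active means inhibition above the mean plus 3 SD of all compounds in the same screening run, cut at about 4.5% in these data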;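 further: 0% = IMP-1 with DMSO and 100% = DMSO wells lacking enzyme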
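System: Purified recombinant IMP-1 metallo-beta-lactamase enzyme | Measured by: Fluorescence quenching readout, ex 480/em 530 nm | Replication: Singlicate | Incubation: 15 min preincubation plus 25 min reaction at 25 °C | Evaluation: Percent inhibition from optical density relative to buffer-blank wells | Benchmarks: DMSO with and without IMP-1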
PLC-gamma1 inh: PLC-gamma1 enzyme inhibitors, primary screen, biochemical, fluorescence, purified enzyme; 1-phosphatidylinositol 4,5-bisphosphate phosphodiesterase gamma-1 (Homo sapiens), P19174; fluorogenic substrate; inhibition, % at 12.2 µM; actives 0.84% (n = 370,000); AID 720700, 2013; in the data active means inhibition above about 9.5%
PvdQ inh: P. aeruginosa PvdQ acylase inhibitors, primary screen, biochemical, fluorescence, plate reader and imaging, single point | AID 488965, 2010 | inhibition, % at 10 µM | actives 0.063% (n = 340,000) | purified PvdQ acylase | PvdQ acylase [Pseudomonas aeruginosa LESB58]; in the data active means inhibition above about 30%, passing the limit was not always enough;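 further: 0% = vehicle neutral wells and 100% = reference inhibitor wells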
PLCb3 inh: human PLC-beta3 inhibitors, primary screen, biochemical, fluorescence. 1-phosphatidylinositol 4,5-bisphosphate phosphodiesterase beta-3 (Homo sapiens), Q01970. Purified PLC-beta3, fluorogenic substrate. inhibition, % at 12.2 µM. actives 0.18% (n = 370,000); in the data active means inhibition above about 11%;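 further: 0% = median of compound wells on plate and 100% = full blocker control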
IMP-1 inh-2: IMP-1 metallo-beta-lactamase inhibitors, confirmation, selectivity assay for selective VIM-2 inhibitor project, biochemical, epi-absorbance readout, triplicate | shares compounds with VIM-2 inh | purified IMP-1, nitrocefin hydrolysis, epi-absorbance fluorescence | inhibition, % at 5.6 µM | 1,300 tested, under 10 active; call rule not given here;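 further: 0% = enzyme with vehicle and 100% = vehicle without enzyme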
VIM-2 FRET inh: VIM-2 inhibitors in FRET format, confirmation, artefact control for selective VIM-2 inhibitor project, biochemical, epi-absorbance artifact exclusion; actives 23% (n = 1,300); AID 1857, 2009; purified VIM-2, CCF2 FRET substrate hydrolysis; shares compounds with VIM-2 inh; inhibition, % at 5.6 µM;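 active means inhibition above the mean of all tested compounds plus 3 SD, cut at about 19% in these data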;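 further: 0% = VIM-2 plus DMSO and 100% = no enzyme wells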
TEM-1 inh: TEM-1 serine beta-lactamase inhibitors, counter-screen for VIM-2 inhibitor project, biochemical, epi-absorbance, HTS; inhibition, % at 5.6 µM; actives 3% (n = 1,300); AID 1866, 2009; Purified TEM-1, nitrocefin hydrolysis, epi-absorbance fluorescence; shares compounds with VIM-2 inh;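 active means inhibition above that campaign's mean inhibition plus 3 SD, cut at about 0.46% in these data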;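 further: 0% = TEM-1 with DMSO and 100% = TEM-1 with 100 µM potassium clavulanate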
VIM-2 confirm 2: VIM-2 metallo-beta-lactamase inhibitors, confirmation, biochemical, epi-absorbance, hits shared with IMP-1 screen. shares compounds with VIM-2 inh. purified VIM-2, nitrocefin hydrolysis. inhibition, % at 5.6 µM. actives 96% (n = 1,300). AID 2187, 2009;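 active means inhibition of the VIM-2 beta-lactamase enzyme above about 11% from the earlier first-round screen, limit read from the data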;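 further: 0% = VIM-2 with DMSO and 100% = buffer wells without enzyme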
Active calls of the source: *; / = not tested or not shown. Most compounds without a hit are left out; they make up all but 2% or so of the library.

SMILES	VIM-2 inh	IMP-1 inh-1	PLC-gamma1 inh	PvdQ inh	PLCb3 inh	others
C=C1C(=O)C(C)=C2C(=O)N3Cc4[nH]c5ccccc5c4CC3(C(=O)OC)C12 (stereo not given)	/	/	-2	/	-6
COC(=O)C1=C[C@H]([C@@H](C)[C@H](OC)c2ccccc2Br)[C@@H]2[C@H]1c1ccccc1N2C	/	/	-2	/	-2
O=[N+]([O-])c1ccc(-c2ccccc2)c([As](=O)(O)O)c1	76*	-1	0	-11	4	IMP-1 inh-2=-3;VIM-2 FRET inh=82*;TEM-1 inh=-3;VIM-2 confirm 2=80*
Nc1ccc(Cc2ccc(N)cc2)cc1	/	/	-1	-11	11*
CCOc1ccccc1C1SCC(=O)Nc2c1c(=O)[nH]n2C(CC)CC (stereo not given)	11*	-1	3	-13	3
Cc1cc(N2CCCCC2)ccc1C=C1C(=O)N(C)C(=S)N(C)C1=O	4	7.4*	2	-9	-2
Clc1cc(Cl)cc(CN2Cc3ccccc3-n3nncc3C2)c1	/	/	0	/	2
O=S(=O)(c1ccc(Cl)cc1)N1Cc2ccc(Br)cc2-n2nncc2C1	/	/	2	/	-2
O=c1c2ccccc2[se]n1-c1ccccc1	27*	-2	0	-1	2	IMP-1 inh-2=-3;VIM-2 FRET inh=-87;TEM-1 inh=-10;VIM-2 confirm 2=42*
CCC(CO)NC(=O)C1C=C2c3cccc4[nH]cc(c34)CC2N(C)C1 (stereo not given)	5	4	-141	-10	-183
NP(=O)(Oc1ccc(Cl)cc1)Oc1ccc(Cl)cc1	-3	7.7*	0	-4	-4
O=[N+]([O-])c1ccc(Nc2ccccc2)cc1	-3	-1	-7	12	-6
O=C(CN1C(=O)[C@@H](Cc2ccc(O)cc2)N=C(c2ccccc2)c2ccccc21)NC1CCCCC1	/	/	3	/	2
Cc1cc(/C=C2\C(=O)NC(=O)N(c3ccc(Cl)cc3)C2=O)c(C)n1-c1sc2c(c1C#N)CCCC2	1	5.3*	-19	-14	-31
C=CCn1c(O)c(C(C)=NCCCn2ccnc2)c(=O)[nH]c1=O	58*	-2	1	-4	-6	IMP-1 inh-2=-3;VIM-2 FRET inh=-2;TEM-1 inh=-6;VIM-2 confirm 2=78*
O=C(NC(CCC(O)CO)P(=O)(Oc1ccccc1)Oc1ccccc1)OCc1ccccc1 (stereo not given)	/	/	-1	/	3
Cc1cc(N2CCNC[C@H]2C)ccc1N1CC[C@H](O)C1	/	/	0	/	-3
NP(=O)(Oc1ccccc1)Oc1ccccc1	/	/	-1	12	0
Cc1ccc(Cl)cc1N1CCN(CCN)CC1	-5	-3	16*	2	4
CN(C)C(Cc1ccccc1)C(=O)c1ccccc1 (stereo not given)	-1	-1	-3	8	-5
O=c1c2ccccc2nc(-c2ccccc2)n1-c1ccccc1	0	-4	0	-7	-4
CC(C)C[C@H]1N=C(c2ccccc2)c2ccccc2N(CC(=O)NC(C)(C)C)C1=O	/	/	1	/	5
CCCC(C)n1[nH]c(=O)c2c1NC(=O)CSC2c1ccccc1 (stereo not given)	-1	-2	-1	-9	-9
